The subject of one data set is J774. As to the kind of experiment: Cytotoxicity against mouse J774 cells assessed as cell viability up to 100 uM after 72 hrs by AlamarBlue assay. Format: cell-based. The note with it: j774, 72 h. In short, it runs like this: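 J774 murine macrophage-like cells are seeded at 2 × 10^5 cells/well in DMEM with 10% FBS and gentamycin and incubated 2 h at 37 °C, 5% CO2. Compounds are added at five concentrations (6.25-100) for 72 h, in 5% DMSO/saline vehicle. Alamar Blue is then added for 12 h more, with absorbance read at 570 and 600 nm. Gentian violet serves as positive control. Triplicates, three experiments.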

Data set [1] deals with T1, Adenosine receptor A2b (Homo sapiens) (UniProt P29275).
T1 sequence (whole entry): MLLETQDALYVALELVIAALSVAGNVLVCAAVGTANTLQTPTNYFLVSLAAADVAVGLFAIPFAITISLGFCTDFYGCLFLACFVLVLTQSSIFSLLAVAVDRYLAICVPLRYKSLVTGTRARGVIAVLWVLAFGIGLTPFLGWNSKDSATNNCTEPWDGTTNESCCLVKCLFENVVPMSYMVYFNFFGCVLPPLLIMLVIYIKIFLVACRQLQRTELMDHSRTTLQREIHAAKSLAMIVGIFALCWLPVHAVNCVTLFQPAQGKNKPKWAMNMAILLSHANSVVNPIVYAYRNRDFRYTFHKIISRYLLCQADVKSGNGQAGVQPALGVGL
As to the kind of experiment: Antagonist activity at Adenosine receptor subtype 2B in human RBC assessed as change in erythrocyte morphology at 10 uM incubated for 3 hrs with occasional gentle stirring for every 30 min measured for every 12 hrs by microscopic analysis relative to control. The arrangement: scale not given: the % may be the effect or the level left. Format: functional, cell-based. In short, it runs like this:
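RBCs come from sickle cell anemia patients, washed in 0.9% saline and diluted 1:10. Cells are exposed to compound at a single 10 µM final concentration for 3 h at 37 °C, stirred gently every 30 min, then given 2% sodium metabisulfite. Morphology is read by microscopy (40X) every 12 h, counting >500 erythrocytes from five random fields. Triplicate assays; MRS1754 (10 µM) is the reference antagonist.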

Data set [2] deals with T1, Adenosine receptor A2b (Homo sapiens). As to the kind of experiment: Antagonist activity at Adenosine receptor subtype 2B in human RBC assessed as inhibition of NECA-induced-sickling effect by measuring change in erythrocyte morphology preincubated for 3 hrs with occasional gentle stirring for every 30 min followed by incubated for 2 to 12 hrs under normoxic/hypoxic condition measured for every 12 hrs by microscopic analysis. Format: functional, cell-based. In short, it runs like this:
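Patient SCA erythrocytes are treated as in the EC50 sickling assay. Compounds are tested at three concentrations (0.03-1) against six NECA concentrations (0.001-1000). Sickling is scored by microscopy. NECA EC50 is determined with and without compound, and the dose ratio is derived from these. pKb is obtained by Schild analysis as log[DR−1] − log[B]. Mean ± SD of five experiments.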

For a further data set, the target named is Adenosine receptor (Homo sapiens, UniProt P30542+P29275+P0DMS8+P29274). The data set is described as follows: Antagonist activity at Adenosine receptor in human RBC assessed as change in erythrocyte morphology incubated for 3 hrs with occasional gentle stirring for every 30 min measured for every 12 hrs by microscopic analysis. It is filed as cell-based. In short, it runs like this:
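Erythrocytes from sickle cell anemia patients are separated by centrifugation (5 min, 16,000 g, 4 °C), washed three times in 0.9% saline and diluted 1:10 in saline. Cells are held with compound at 37 °C for 3 h, then challenged with 2% sodium metabisulfite. Sickled cells (>500 cells, five fields, 40X) are counted. Seven concentrations (0.001-100) are tested. EC50 comes from biphasic nonlinear regression with Hill slopes fixed at 1.0. Mean ± SD of five experiments, each in triplicate.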

Experimental findings from ChEMBL document CHEMBL4138111, “Nanomolar anti-sickling compounds identified by ligand-based pharmacophore approach” (Eur J Med Chem, 2017) are described below.

A word on the pKb: it is −log10 of the Kb, conventionally taken in molar units. As usually defined, the pEC50 is the negative decadic logarithm of the EC50, by convention in mol/L.

For the compound `CCCc1cc(O)nc(SC(C)C(=O)Nc2cc(C)no2)n1` (stereo not drawn), the Activity entry in the data set on J774 was “Non-Toxic”; in data set [1] it was greater than 70%. Besides, the inhibition entry in data set [2] is “Dose-dependent effect”. In addition, in data set [2], the negative logarithm of the Kb (pKb) was found to be 9.45.
In the case of `Cc1cc(NC(=O)CNc2ccc3c(c2)OC(F)(F)O3)on1`, the pEC50 on Adenosine receptor came out at 5.06. Also, the Activity in data set [1] was greater than 70%. Further, in data set [2], the inhibition entry was “Dose-dependent effect” and the negative-log Kb (pKb) amounted to 7.38.
For `CC(C)c1noc(OCC(=O)NCc2ccc3c(c2)OCO3)n1` the same measures were 4.21, greater than 70%, “Dose-dependent effect” and 7.99.
Turning to `O=C(CN1CCOC(Cn2cncn2)C1)Nc1cccnc1` (stereo not drawn), the Activity entry in the data set with J774 was “Non-Toxic”; in data set [1], greater than 70%. Moreover, the pEC50 at Adenosine receptor amounted to 5.29. The inhibition result in data set [2] was “Dose-dependent effect”. For the same compound, in data set [2], the negative-log Kb (pKb) is 8.31.
Take `CC(OC(=O)c1nccnc1N)C(=O)NCc1ccc2c(c1)OCO2` (stereo not drawn): the Activity in data set [1] is greater than 70%. In addition, in data set [2], the inhibition result was “Dose-dependent effect” and the pKb is 9.54.
In the same order, the values of `CCCn1c(=O)c2[nH]c(-c3ccc(OCC(=O)Nc4ccc(C#N)cc4)cc3)nc2n(CCC)c1=O` are 54%, “Dose-dependent effect” and 8.68.
